Data taken from ChEMBL document CHEMBL1157000, “Aminofurazans as potent inhibitors of AKT kinase” (Bioorg Med Chem Lett, 2009).

Legend:
BT-474 = assay: Antiproliferative activity against human BT474 cells; assay type: functional, cell-based
Procedure, shortened: (§1)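 Cell proliferation inhibition in tumour lines (BT474, LNCaP) and non-tumour HFF cells; values are the mean of at least two experiments.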

LNCaP = assay: Antiproliferative activity against human LNCAP cells; assay type: functional, cell-based; procedure, shortened: as §1
[1] = biological target: RAC-alpha serine/threonine-protein kinase (Homo sapiens, UniProt P31749); assay: Inhibition of AKT
Chain of RAC-alpha serine/threonine-protein kinase (P31749 whole entry): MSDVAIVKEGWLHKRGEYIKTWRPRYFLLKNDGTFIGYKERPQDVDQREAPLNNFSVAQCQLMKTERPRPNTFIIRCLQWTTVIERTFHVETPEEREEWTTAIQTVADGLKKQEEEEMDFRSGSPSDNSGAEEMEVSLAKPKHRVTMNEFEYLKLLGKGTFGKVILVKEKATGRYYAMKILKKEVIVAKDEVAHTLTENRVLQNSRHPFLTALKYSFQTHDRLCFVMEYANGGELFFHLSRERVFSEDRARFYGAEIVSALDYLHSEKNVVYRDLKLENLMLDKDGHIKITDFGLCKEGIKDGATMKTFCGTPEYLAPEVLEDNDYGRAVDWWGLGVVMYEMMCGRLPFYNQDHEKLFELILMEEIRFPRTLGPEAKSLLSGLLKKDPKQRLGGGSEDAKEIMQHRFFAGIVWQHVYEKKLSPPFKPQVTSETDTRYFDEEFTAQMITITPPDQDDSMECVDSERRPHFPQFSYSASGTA

HFF = assay: Antiproliferative activity against human HFF cells; assay type: functional, cell-based; procedure, shortened: as §1
[2] = biological target: RAC-gamma serine/threonine-protein kinase (Homo sapiens, UniProt Q9Y243); assay: Inhibition of AKT3
Chain of RAC-gamma serine/threonine-protein kinase (Q9Y243 whole entry): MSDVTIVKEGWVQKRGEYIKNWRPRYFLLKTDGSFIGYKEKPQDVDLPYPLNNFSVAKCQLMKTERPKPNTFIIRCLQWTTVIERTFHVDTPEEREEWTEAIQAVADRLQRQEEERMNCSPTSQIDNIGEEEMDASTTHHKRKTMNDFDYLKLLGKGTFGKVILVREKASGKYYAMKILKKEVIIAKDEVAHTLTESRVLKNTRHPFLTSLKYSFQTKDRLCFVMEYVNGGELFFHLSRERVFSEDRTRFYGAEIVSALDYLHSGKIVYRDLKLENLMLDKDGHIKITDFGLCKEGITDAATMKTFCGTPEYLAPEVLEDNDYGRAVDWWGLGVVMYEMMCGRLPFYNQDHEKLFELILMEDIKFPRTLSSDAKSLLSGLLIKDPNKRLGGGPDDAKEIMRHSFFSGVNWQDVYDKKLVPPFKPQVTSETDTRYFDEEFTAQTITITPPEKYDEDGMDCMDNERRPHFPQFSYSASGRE

Mus musculus = assay: Inhibition of GSK3B phosphorylation in human BT474 cells xenografted in ip dosed mouse; assay type: functional, organism-based; conditions: BT-474
Procedure, shortened: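 Mice bearing BT474 xenografts were dosed ip at […], 12.5 or 25 mg/kg, with a vehicle control group. GSK3b phosphorylation in the tumours was the read-out.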

IC50 (BT-474) [nM]	IC50 (LNCaP) [nM]	IC50 [1] [nM]	Ki [1] [nM]	IC50 [2] [nM]	SMILES	IC50 (HFF) [nM]	inhibition (Mus musculus)
7120	3180	16	115		CCn1c(-c2nonc2N)nc2c(C#CC(C)(C)O)nc(OCCCN)cc21	30000	
806	296	6			CCn1c(-c2nonc2N)nc2c(C#CC(C)(C)O)nc(CN)cc21	24000	
860	220	8			CCn1c(-c2nonc2N)nc2c(C#CC(C)(C)O)nc(OC[C@@H](C)N)cc21	17000	
3440	176	5		49	CCn1c(-c2nonc2N)nc2c(C#CC(C)(C)O)nc(OC[C@@H](N)c3ccccc3)cc21 [GSK-938890A]	20000	
2100	124	3		17	CCn1c(-c2nonc2N)nc2c(C#CC(C)(C)O)nc(OC[C@H](N)c3ccccc3)cc21 [GSK-943949A]	5000	
3520	4720	3		30	CCn1c(-c2nonc2N)nc2c(C#CC(C)(C)O)nc(CCCN)cc21	23000	
3190	896	12			CCn1c(-c2nonc2N)nc2c(C#CC(C)(C)O)nc(OCCNC)cc21	17000	
439	201	3			CCn1c(-c2nonc2N)nc2c(C#CC(C)(C)O)nc(CNC)cc21	5900	
1090	2020	4			CCn1c(-c2nonc2N)nc2c(C#CC(C)(C)O)nc(CCN)cc21	24000	
35	27	1	0.4	1	CCn1c(-c2nonc2N)nc2c(C#CC(C)(C)O)nc(O[C@@H](CN)c3ccccc3)cc21	519	Dose-dependent effect
1080	497	5	6	43	CCn1c(-c2nonc2N)nc2c(C#CC(C)(C)O)nc(OCCN)cc21	5000	
224	85	4	1.9	65	CCn1c(-c2nonc2N)nc2c(C#CC(C)(C)O)nc(O[C@H](CCN)c3ccccc3)cc21	29000	
124	68	3	3		CCn1c(-c2nonc2N)nc2c(C#CC(C)(C)O)nc(O[C@H](CN)c3ccccc3)cc21	20000	
4860	560	13			CCn1c(-c2nonc2N)nc2c(C#CC(C)(C)O)nc(OC[C@H](C)N)cc21	28000	
20000	6160	63			CCn1c(-c2nonc2N)nc2c(C#CC(C)(C)O)nc(OCCCCN)cc21	30000	
357	114	2			CCn1c(-c2nonc2N)nc2c(C#CC(C)(C)O)nc(CN(C)C)cc21	30000	
742	20	0.6	0.2	3	CCn1c(-c2nonc2N)nc2c(C#CC(C)(C)O)nc(OC[C@H](N)Cc3ccccc3)cc21	8000	
1500	101	3			CCn1c(-c2nonc2N)nc2c(C#CC(C)(C)O)nc(OC[C@@H](N)Cc3ccccc3)cc21	7000	
1	5	2	0.2		CCn1c(-c2nonc2N)nc2c(C#CC(C)(C)O)nc(O[C@@H](CCN)c3ccccc3)cc21	11000	
69	21				CCn1c(-c2nonc2N)nc2c(C#CC(C)(C)O)ncc(OC[C@H]3CCCNC3)c21 [GSK-690693]	> 23000	
1250	313	6		22	CCn1c(-c2nonc2N)nc2c(C#CC(C)(C)O)nc(CN3CCCC3)cc21 [GSK-1000163A]	30000	
